Data: ChEMBL document CHEMBL2384936, “Synthesis and evaluation of antimicrobial activity of hydrazones derived from 3-oxido-1H-imidazole-4-carbohydrazides” (Eur J Med Chem, 2013)
Converted amounts (≈) assume the structure as drawn. The source made the active and inactive calls. The calls are words filed in the database; no cut-off is given here.

Tests used:
[1] = system: Staphylococcus aureus; experiment: Bactericidal activity against Staphylococcus aureus isolate C4 derived from naso-pharynx after 18 hrs by broth microdilution method; assay type: functional; settings: isolate C4, 18 h
Procedure, shortened: (§1)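 Broth microdilution, then contents of wells without visible growth plated onto Mueller–Hinton agar and incubated 35 °C for 18 h. Triplicates, per CLSI.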

[2] = system: Staphylococcus aureus; experiment: Antibacterial activity against Staphylococcus aureus isolate C8 derived from naso-pharynx assessed as growth inhibition after 18 hrs by broth microdilution method; assay type: functional; settings: isolate C8, 18 h
Procedure, shortened: (§2)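 Frozen stocks (-80 °C, tryptic soy broth with 15% glycerol); S. aureus subcultured on blood agar and identified by catalase, coagulase and clumping factor. Inoculum at 0.5 McFarland. MIC = lowest concentration preventing growth; triplicates, per CLSI.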

[3] = system: Staphylococcus aureus; experiment: Antibacterial activity against Staphylococcus aureus isolate C7 derived from naso-pharynx assessed as growth inhibition after 18 hrs by broth microdilution method; assay type: functional; settings: isolate C7, 18 h; procedure, shortened: as §2
[4] = system: Staphylococcus aureus; experiment: Bactericidal activity against Staphylococcus aureus isolate D12 derived from ulcer and furuncle after 18 hrs by broth microdilution method; assay type: functional; settings: isolate D12, 18 h; procedure, shortened: as §1
[5] = system: Staphylococcus aureus; experiment: Bactericidal activity against Staphylococcus aureus isolate F12 derived from ulcer and furuncle after 18 hrs by broth microdilution method; assay type: functional; settings: isolate F12, 18 h; procedure, shortened: as §1
[6] = system: Escherichia coli; experiment: Antibacterial activity against Escherichia coli NCTC 8192 assessed as growth inhibition after 18 hrs by broth microdilution method; assay type: functional; procedure, shortened: as §2
[7] = system: Staphylococcus aureus; experiment: Antibacterial activity against Staphylococcus aureus isolate D12 derived from ulcer and furuncle assessed as growth inhibition after 18 hrs by broth microdilution method; assay type: functional; settings: isolate D12, 18 h; procedure, shortened: as §2
[8] = system: Staphylococcus epidermidis; experiment: Antibacterial activity against Staphylococcus epidermidis ATCC 12228 assessed as growth inhibition after 18 hrs by broth microdilution method; assay type: functional; settings: ATCC 12228, 18 h; procedure, shortened: as §2
[9] = system: Staphylococcus aureus; experiment: Antibacterial activity against Staphylococcus aureus isolate D14 derived from bone assessed as growth inhibition after 18 hrs by broth microdilution method; assay type: functional; settings: isolate D14, 18 h; procedure, shortened: as §2
[10] = system: Staphylococcus epidermidis; experiment: Bactericidal activity against Staphylococcus epidermidis ATCC 12228 after 18 hrs by broth microdilution method; assay type: functional; settings: ATCC 12228, 18 h; procedure, shortened: as §1
[11] = system: Staphylococcus aureus; experiment: Antibacterial activity against Staphylococcus aureus ATCC 6538 assessed as growth inhibition after 18 hrs by broth microdilution method; assay type: functional; settings: ATCC 6538, 18 h
Procedure, shortened: (§3)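 Broth microdilution in Mueller–Hinton broth with 1–600 µg/mL compound added from DMSO stocks. Inoculum adjusted to 0.5 McFarland. Strains stored at -80 °C and subcultured on blood agar before use. Incubation 37 °C for 18 h with OD600 read. MIC taken as the lowest concentration preventing growth, run in triplicate following CLSI. Vancomycin and oxacillin served as controls.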

[12] = system: Staphylococcus aureus; experiment: Bactericidal activity against Staphylococcus aureus isolate D17 derived from bone after 18 hrs by broth microdilution method; assay type: functional; settings: isolate D17, 18 h; procedure, shortened: as §1
[13] = system: Staphylococcus aureus; experiment: Bactericidal activity against Staphylococcus aureus isolate D20 derived from bone after 18 hrs by broth microdilution method; assay type: functional; settings: isolate D20, 18 h; procedure, shortened: as §1
[14] = system: Staphylococcus aureus; experiment: Antibacterial activity against Staphylococcus aureus isolate D15 derived from bone assessed as growth inhibition after 18 hrs by broth microdilution method; assay type: functional; settings: isolate D15, 18 h; procedure, shortened: as §2
[15] = system: Staphylococcus aureus; experiment: Antibacterial activity against Staphylococcus aureus ATCC 29213 assessed as growth inhibition after 18 hrs by broth microdilution method; assay type: functional; settings: ATCC 29213, 18 h; procedure, shortened: as §3
[16] = system: Staphylococcus aureus; experiment: Bactericidal activity against Staphylococcus aureus isolate D14 derived from bone after 18 hrs by broth microdilution method; assay type: functional; settings: isolate D14, 18 h; procedure, shortened: as §1
[17] = system: Staphylococcus aureus; experiment: Bactericidal activity against Staphylococcus aureus ATCC 29213 after 18 hrs by broth microdilution method; assay type: functional; settings: ATCC 29213, 18 h; procedure, shortened: as §1
[18] = system: Staphylococcus aureus; experiment: Bactericidal activity against Staphylococcus aureus isolate C19 derived from naso-pharynx after 18 hrs by broth microdilution method; assay type: functional; settings: isolate C19, 18 h; procedure, shortened: as §1
[19] = system: Escherichia coli; experiment: Bactericidal activity against Escherichia coli NCTC 8192 after 18 hrs by broth microdilution method; assay type: functional; procedure, shortened: as §1
[20] = system: Staphylococcus aureus; experiment: Antibacterial activity against Staphylococcus aureus isolate F7 derived from ulcer and furuncle assessed as growth inhibition after 18 hrs by broth microdilution method; assay type: functional; settings: isolate F7, 18 h; procedure, shortened: as §2
[21] = system: Staphylococcus aureus; experiment: Antibacterial activity against Staphylococcus aureus isolate C4 derived from naso-pharynx assessed as growth inhibition after 18 hrs by broth microdilution method; assay type: functional; settings: isolate C4, 18 h; procedure, shortened: as §2
[22] = system: Staphylococcus aureus; experiment: Antibacterial activity against Staphylococcus aureus isolate F12 derived from ulcer and furuncle assessed as growth inhibition after 18 hrs by broth microdilution method; assay type: functional; settings: isolate F12, 18 h; procedure, shortened: as §2
[23] = system: Staphylococcus aureus; experiment: Bactericidal activity against Staphylococcus aureus isolate D15 derived from bone after 18 hrs by broth microdilution method; assay type: functional; settings: isolate D15, 18 h; procedure, shortened: as §1
[24] = system: Staphylococcus aureus; experiment: Antibacterial activity against Staphylococcus aureus isolate C19 derived from naso-pharynx assessed as growth inhibition after 18 hrs by broth microdilution method; assay type: functional; settings: isolate C19, 18 h; procedure, shortened: as §2
[25] = system: Staphylococcus aureus; experiment: Bactericidal activity against Staphylococcus aureus ATCC 6538 after 18 hrs by broth microdilution method; assay type: functional; settings: ATCC 6538, 18 h; procedure, shortened: as §1
[26] = system: Staphylococcus aureus; experiment: Antibacterial activity against Staphylococcus aureus isolate D20 derived from bone assessed as growth inhibition after 18 hrs by broth microdilution method; assay type: functional; settings: isolate D20, 18 h; procedure, shortened: as §2
[27] = system: Staphylococcus aureus; experiment: Bactericidal activity against Staphylococcus aureus isolate F1 derived from ulcer and furuncle after 18 hrs by broth microdilution method; assay type: functional; settings: isolate F1, 18 h; procedure, shortened: as §1
[28] = system: Staphylococcus aureus; experiment: Bactericidal activity against Staphylococcus aureus isolate C7 derived from naso-pharynx after 18 hrs by broth microdilution method; assay type: functional; settings: isolate C7, 18 h; procedure, shortened: as §1
[29] = system: Staphylococcus aureus; experiment: Bactericidal activity against Staphylococcus aureus isolate F7 derived from ulcer and furuncle after 18 hrs by broth microdilution method; assay type: functional; settings: isolate F7, 18 h; procedure, shortened: as §1
[30] = system: Staphylococcus aureus; experiment: Antibacterial activity against Staphylococcus aureus isolate D17 derived from bone assessed as growth inhibition after 18 hrs by broth microdilution method; assay type: functional; settings: isolate D17, 18 h; procedure, shortened: as §2
[31] = system: Staphylococcus aureus; experiment: Bactericidal activity against Staphylococcus aureus isolate C8 derived from naso-pharynx after 18 hrs by broth microdilution method; assay type: functional; settings: isolate C8, 18 h; procedure, shortened: as §1
[32] = system: Staphylococcus aureus; experiment: Antibacterial activity against Staphylococcus aureus isolate F1 derived from ulcer and furuncle assessed as growth inhibition after 18 hrs by broth microdilution method; assay type: functional; settings: isolate F1, 18 h; procedure, shortened: as §2
[33] = system: Proteus vulgaris; experiment: Antibacterial activity against Proteus vulgaris ATCC 49990 assessed as growth inhibition at 1 to 600 ug/mL after 18 hrs by broth microdilution method; assay type: functional, organism-based
[34] = system: Pseudomonas aeruginosa; experiment: Antibacterial activity against Pseudomonas aeruginosa NCTC 6249 assessed as growth inhibition at 1 to 600 ug/mL after 18 hrs by broth microdilution method; assay type: functional, organism-based
[35] = system: Staphylococcus aureus; experiment: Antibacterial activity against Staphylococcus aureus ATCC 29213 assessed as growth inhibition at 1 to 600 ug/mL after 18 hrs by broth microdilution method; assay type: functional, organism-based
Procedure, shortened: as §2, with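 “McFarland. DMSO-dissolved compounds 1–600 µg/mL in Mueller–Hinton broth, 37 °C 18 h, OD600 read with and without compound.” for “McFarland.”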

[36] = system: Staphylococcus epidermidis; experiment: Antibacterial activity against Staphylococcus epidermidis ATCC 12228 assessed as growth inhibition at 1 to 600 ug/mL after 18 hrs by broth microdilution method; assay type: functional, organism-based
[37] = system: Staphylococcus aureus; experiment: Antibacterial activity against Staphylococcus aureus ATCC 6538 assessed as growth inhibition at 1 to 600 ug/mL after 18 hrs by broth microdilution method; assay type: functional, organism-based
Procedure, shortened: as §2, with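 “McFarland. DMSO-dissolved compounds 1–600 µg/mL in Mueller–Hinton broth, 37 °C 18 h, OD600 read with and without compound.” for “McFarland.”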

[38] = system: Enterococcus faecalis; experiment: Antibacterial activity against Enterococcus faecalis ATCC 29212 assessed as growth inhibition at 1 to 600 ug/mL after 18 hrs by broth microdilution method; assay type: functional, organism-based
[39] = system: Candida albicans; experiment: Antifungal activity against Candida albicans ATCC 10231 assessed as growth inhibition at 1 to 600 ug/mL after 18 hrs by broth microdilution method; assay type: functional, organism-based
[40] = system: Proteus mirabilis; experiment: Antibacterial activity against Proteus mirabilis ATCC 29906 assessed as growth inhibition at 1 to 600 ug/mL after 18 hrs by broth microdilution method; assay type: functional
[41] = system: Escherichia coli; experiment: Antibacterial activity against Escherichia coli NCTC 8192 assessed as growth inhibition at 1 to 600 ug/mL after 18 hrs by broth microdilution method; assay type: functional, organism-based

Structure (SMILES): Cc1onc(-c2ccccc2)c1C(=O)N[C@@H]1C(=O)N2[C@@H]1SC(C)(C)[C@@H]2C(=O)O [OXACILLIN]
- MBC [1]: 0.4 mg/L (≈ 0.996 µM)
- MIC [2]: 1.5 mg/L (≈ 3.74 µM)
- MIC [3]: 0.2 mg/L (≈ 0.498 µM)
- MBC [4]: 0.4 mg/L (≈ 0.996 µM)
- MBC [5]: 0.4 mg/L (≈ 0.996 µM)
- MIC [6]: inactive
- MIC [7]: 0.2 mg/L (≈ 0.498 µM)
- MIC [8]: 0.2 mg/L (≈ 0.498 µM)
- MIC [9]: 0.2 mg/L (≈ 0.498 µM)
- MBC [10]: 0.2 mg/L (≈ 0.498 µM)
- MIC [11]: 0.2 mg/L (≈ 0.498 µM)
- MBC [12]: 150 mg/L (≈ 374 µM)
- MBC [13]: 0.4 mg/L (≈ 0.996 µM)
- MIC [14]: 75 mg/L (≈ 187 µM)
- MIC [15]: 0.2 mg/L (≈ 0.498 µM)
- MBC [16]: 0.2 mg/L (≈ 0.498 µM)
- MBC [17]: 0.2 mg/L (≈ 0.498 µM)
- MBC [18]: 0.2 mg/L (≈ 0.498 µM)
- MBC [19]: inactive
- MIC [20]: 0.2 mg/L (≈ 0.498 µM)
- MIC [21]: 0.4 mg/L (≈ 0.996 µM)
- MIC [22]: 0.2 mg/L (≈ 0.498 µM)
- MBC [23]: 150 mg/L (≈ 374 µM)
- MIC [24]: 0.2 mg/L (≈ 0.498 µM)
- MBC [25]: 0.2 mg/L (≈ 0.498 µM)
- MIC [26]: 0.4 mg/L (≈ 0.996 µM)
- MBC [27]: 0.8 mg/L (≈ 1.99 µM)
- MBC [28]: 0.4 mg/L (≈ 0.996 µM)
- MBC [29]: 0.2 mg/L (≈ 0.498 µM)
- MIC [30]: 75 mg/L (≈ 187 µM)
- MBC [31]: 1.5 mg/L (≈ 3.74 µM)
- MIC [32]: 0.8 mg/L (≈ 1.99 µM)

Structure (SMILES): Cc1c(C(=O)N/N=C/c2ccco2)[n+]([O-])cn1Cc1ccccc1
- Activity [33]: inactive
- Activity [34]: inactive
- Activity [35]: inactive
- Activity [36]: inactive
- Activity [37]: inactive
- Activity [38]: inactive
- Activity [39]: inactive
- Activity [40]: inactive
- Activity [41]: inactive

Structure (SMILES): COc1ccc(/C=N/NC(=O)c2c(C)n(Cc3ccccc3)c[n+]2[O-])cc1
- Activity [33]: inactive
- Activity [34]: inactive
- Activity [35]: inactive
- Activity [36]: inactive
- Activity [37]: inactive
- Activity [38]: inactive
- Activity [39]: inactive
- Activity [40]: inactive
- Activity [41]: inactive
